Assay results as given in ChEMBL document CHEMBL1137302 (J Med Chem, 2006).
Calls of active or inactive are those of the source. No cut-off for these calls is given here.

Experiments:
D(2) dopamine receptor [1] = target: T1, D(2) dopamine receptor (Homo sapiens, UniProt P14416); assay: Binding affinity to human D2S receptor
Mustela putorius furo [2] = species: Mustela putorius furo; assay: Induction of emesis in ferret; type: functional, organism-based
Mustela putorius furo [3] = species: Mustela putorius furo; assay: Induction of nausea in ferret; type: functional, organism-based
D(4) dopamine receptor [4] = target: T2, D(4) dopamine receptor (Rattus norvegicus, UniProt P30729); assay: Agonist activity at rat D4 receptor in HEK293 cells coexpressing G-alpha-qo5 by FLIPR; type: functional, cell-based
T2 sequence (P30729 whole entry): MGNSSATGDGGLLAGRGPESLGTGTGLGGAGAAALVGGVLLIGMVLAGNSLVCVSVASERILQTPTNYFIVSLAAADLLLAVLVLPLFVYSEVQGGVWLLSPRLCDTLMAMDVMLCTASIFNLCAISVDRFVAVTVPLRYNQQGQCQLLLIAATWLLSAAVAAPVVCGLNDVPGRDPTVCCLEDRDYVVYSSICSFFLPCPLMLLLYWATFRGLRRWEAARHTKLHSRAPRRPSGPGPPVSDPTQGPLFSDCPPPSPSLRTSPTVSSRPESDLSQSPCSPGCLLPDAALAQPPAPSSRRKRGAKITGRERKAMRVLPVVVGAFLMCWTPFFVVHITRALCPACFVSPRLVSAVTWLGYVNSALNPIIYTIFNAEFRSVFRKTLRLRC

[5] = Agonist activity at ferret D4 receptor in HEK293 cells coexpressing G-alpha-qo5 by FLIPR relative to dopamine; type: functional, Mustela putorius furo
[6] = target: T3, D(4) dopamine receptor (Rattus norvegicus) (UniProt P30729); assay: Agonist activity at rat D4 receptor in HEK293 cells co-expressing Galphaqo5 by FLIPR relative to dopamine; type: functional, cell-based
T3 sequence (whole entry): T2 sequence (P30729 whole entry)

[7] = target: D(2) dopamine receptor (Rattus norvegicus) (UniProt P61169); assay: Agonist activity at rat D2 receptor in HEK293 cells coexpressing G-alpha-qo5 by FLIPR relative to dopamine upto 10 uM; type: functional, cell-based
Sequence of D(2) dopamine receptor (Rattus norvegicus) (P61169 whole entry): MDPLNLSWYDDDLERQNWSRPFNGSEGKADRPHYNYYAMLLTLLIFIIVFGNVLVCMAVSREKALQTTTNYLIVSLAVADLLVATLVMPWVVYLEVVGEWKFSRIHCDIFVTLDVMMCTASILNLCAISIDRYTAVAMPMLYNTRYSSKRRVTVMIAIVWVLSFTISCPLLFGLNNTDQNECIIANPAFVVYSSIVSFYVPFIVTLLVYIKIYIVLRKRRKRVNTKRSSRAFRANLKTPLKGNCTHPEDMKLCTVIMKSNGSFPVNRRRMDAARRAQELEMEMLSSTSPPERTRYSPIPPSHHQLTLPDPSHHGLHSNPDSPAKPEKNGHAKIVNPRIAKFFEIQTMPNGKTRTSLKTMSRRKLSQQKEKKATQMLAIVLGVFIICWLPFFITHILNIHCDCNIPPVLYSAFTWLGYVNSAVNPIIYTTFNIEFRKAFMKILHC
Summary of the method: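 Ca2+ flux by FLIPR in HEK cells cotransfected with the D2 receptor (human, ferret or rat) plus chimeric G protein Gqo5.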

D(2) dopamine receptor [8] = target: T1, D(2) dopamine receptor; assay: Displacement of [125I]7-OH-PIPAT from human D2L receptor expressed in HEK293 cell membrane; type: cell membranes
D(4) dopamine receptor [9] = target: T4, D(4) dopamine receptor (Homo sapiens, UniProt P21917); assay: Displacement of [3H]A369508 from human D4 receptor expressed in HEK293 cell membrane; type: cell membranes
T4 sequence (P21917 whole entry): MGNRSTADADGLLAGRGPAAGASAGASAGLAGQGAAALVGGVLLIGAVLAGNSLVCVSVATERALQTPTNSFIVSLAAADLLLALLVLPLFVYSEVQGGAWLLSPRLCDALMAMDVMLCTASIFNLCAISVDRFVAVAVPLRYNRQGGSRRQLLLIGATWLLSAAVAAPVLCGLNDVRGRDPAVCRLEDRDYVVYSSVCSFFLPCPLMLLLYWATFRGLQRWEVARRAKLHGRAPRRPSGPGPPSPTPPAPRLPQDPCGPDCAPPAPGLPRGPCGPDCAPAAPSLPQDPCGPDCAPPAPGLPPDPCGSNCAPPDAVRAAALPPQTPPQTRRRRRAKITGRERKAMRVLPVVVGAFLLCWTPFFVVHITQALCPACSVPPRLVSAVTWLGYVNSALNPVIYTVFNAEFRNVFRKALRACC

[10] = target: Phosphodiesterase 3 (Homo sapiens) (UniProt Q14432+Q13370); assay: Activity at PDE3 at 10 uM; type: protein assay
Summary of the method: (§1)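 Broad selectivity panel (over 70 receptors, ion channels and neuronal receptors, PDE1-6 included) run at a single 10 µM concentration.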

[11] = target: cGMP-specific 3',5'-cyclic phosphodiesterase (Homo sapiens) (UniProt O76074); assay: Activity at PDE5 at 10 uM; summary of the method: as §1
Rattus norvegicus = assay: Proerectile activity in rat measured as incidence of penile erection at 0.1 umol/kg, sc; type: functional
Summary of the method: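 Conscious male rats were given a single subcutaneous injection and observed for penile erections over the following 60 min. The read-out was the incidence of erections, expressed as % of animals ± SEM (n = 12–32 animals per group), with significance tested against controls. The value is the maximal incidence at the maximally effective dose.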

D(4) dopamine receptor [12] = target: T4, D(4) dopamine receptor; assay: Agonist activity at human D4.4 receptor in HEK293 cells coexpressing G-alpha-qo5 by FLIPR; type: functional, cell-based
[13] = Cmax in rat at 1 mg/kg, sc; type: ADME, organism-based; set-up: dose 1 mg/kg, route subcutaneous; conditions: in vivo
Summary of the method: (§2)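 Single 1 mg/kg dose given iv, sc or orally to Sprague-Dawley rats, dogs and monkeys; plasma concentrations followed over time (mean ± SEM, n = 3). Cmax, AUC, half-life, clearance and bioavailability calculated from the curves.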

[14] = Cmax in rat at 1 mg/kg, po; type: ADME, organism-based; set-up: dose 1 mg/kg, route oral; conditions: in vivo; summary of the method: as §2
[15] = Bioavailability in rat at 1 mg/kg, sc; type: ADME, organism-based; conditions: in vivo; summary of the method: as §2
[16] = Bioavailability in dog at 1 mg/kg, po; type: ADME, organism-based, Canis lupus familiaris; conditions: in vivo; summary of the method: as §2
[17] = Bioavailability in monkey at 1 mg/kg, po; type: ADME, organism-based, Macaca mulatta; conditions: rhesus monkey, in vivo; summary of the method: as §2
[18] = Half life in rat at 1 mg/kg, sc; type: ADME, organism-based; set-up: dose 1 mg/kg, route subcutaneous; conditions: in vivo; summary of the method: as §2
[19] = Half life in rat at 1 mg/kg, po; type: ADME, organism-based; set-up: dose 1 mg/kg, route oral; conditions: in vivo; summary of the method: as §2
[20] = Half life in dog at 1 mg/kg, po; type: ADME, organism-based, Canis lupus familiaris; set-up: dose 1 mg/kg, route oral; conditions: in vivo; summary of the method: as §2
[21] = Cmax in dog at 1 mg/kg, po; type: ADME, organism-based, Canis lupus familiaris; set-up: dose 1 mg/kg, route oral; conditions: in vivo; summary of the method: as §2
[22] = Cmax in monkey at 1 mg/kg, po; type: ADME, organism-based, Macaca mulatta; set-up: dose 1 mg/kg, route oral; conditions: rhesus monkey, in vivo; summary of the method: as §2
[23] = AUC in rat at 1 mg/kg, po; type: ADME, organism-based; set-up: dose 1 mg/kg, route oral; conditions: plasma; summary of the method: as §2
[24] = AUC in monkey at 1 mg/kg, po; type: ADME, organism-based, Macaca mulatta; set-up: dose 1 mg/kg, route oral; conditions: rhesus monkey, plasma; summary of the method: as §2
hERG [25] = target: T5, hERG (Homo sapiens, UniProt Q12809); assay: Blockade of current at hERG expressed in HEK293 cells at 3 ug/mL; type: cell-based; conditions: HEK293 cells that express hERG
T5 sequence (Q12809 whole entry): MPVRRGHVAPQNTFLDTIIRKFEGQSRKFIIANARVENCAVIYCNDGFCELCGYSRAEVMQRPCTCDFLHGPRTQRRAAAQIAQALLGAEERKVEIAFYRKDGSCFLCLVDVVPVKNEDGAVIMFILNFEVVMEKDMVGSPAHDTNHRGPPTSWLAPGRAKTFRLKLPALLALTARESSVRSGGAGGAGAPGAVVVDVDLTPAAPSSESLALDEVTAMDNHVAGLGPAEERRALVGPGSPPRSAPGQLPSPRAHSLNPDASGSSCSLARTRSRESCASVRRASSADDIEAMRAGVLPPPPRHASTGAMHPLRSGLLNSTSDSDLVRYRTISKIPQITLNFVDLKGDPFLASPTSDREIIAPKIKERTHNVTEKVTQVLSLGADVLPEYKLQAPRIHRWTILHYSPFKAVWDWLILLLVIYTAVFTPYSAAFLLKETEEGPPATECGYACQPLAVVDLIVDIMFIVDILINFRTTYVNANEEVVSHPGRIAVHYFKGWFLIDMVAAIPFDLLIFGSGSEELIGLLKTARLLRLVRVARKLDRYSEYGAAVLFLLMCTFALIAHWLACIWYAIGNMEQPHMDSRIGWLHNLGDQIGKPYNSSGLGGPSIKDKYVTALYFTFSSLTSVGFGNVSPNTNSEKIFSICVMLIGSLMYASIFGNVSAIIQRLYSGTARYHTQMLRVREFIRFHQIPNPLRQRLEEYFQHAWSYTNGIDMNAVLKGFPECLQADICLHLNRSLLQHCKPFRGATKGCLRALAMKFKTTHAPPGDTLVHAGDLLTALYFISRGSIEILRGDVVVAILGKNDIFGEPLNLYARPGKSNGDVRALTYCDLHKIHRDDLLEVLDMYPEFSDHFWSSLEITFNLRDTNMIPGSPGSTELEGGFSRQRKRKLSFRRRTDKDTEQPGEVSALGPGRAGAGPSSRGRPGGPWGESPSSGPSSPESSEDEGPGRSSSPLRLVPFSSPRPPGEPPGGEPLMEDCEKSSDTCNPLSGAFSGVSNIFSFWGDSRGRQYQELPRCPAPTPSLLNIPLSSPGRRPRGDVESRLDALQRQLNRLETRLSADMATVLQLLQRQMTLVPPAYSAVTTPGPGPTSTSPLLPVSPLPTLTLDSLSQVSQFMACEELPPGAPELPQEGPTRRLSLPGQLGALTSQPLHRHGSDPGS
Summary of the method: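 hERG stably expressed in HEK293 cells; whole-cell voltage clamp. Pipette: K aspartate/KCl/EGTA/MgATP, pH 7.3. Bath: NaCl-based HEPES, pH 7.4. Compound dissolved in DMSO (≤0.1%), one concentration per cell. Steps to -25 to +50 mV for 3 s, then -50 mV for 4 s, from -80 mV every 15 s; tail current measured against DMSO vehicle.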

hERG [26] = target: T5, hERG; assay: Blockade of current at hERG expressed in HEK293 cells at 1 ug/mL; type: cell-based; conditions: HEK293 cells that express hERG
Summary of the method: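 hERG stably expressed in HEK 293 cells (MEM with 10% FBS, G418), whole-cell voltage clamp. Pipette: K aspartate/KCl/EGTA/MgATP, pH 7.3. Bath: NaCl-based HEPES, pH 7.4. Compound dissolved in DMSO and diluted in bath (DMSO ≤0.1%), one concentration per cell. Steps to -25, 0, 25, 50 mV for 3 s, then -50 mV for 4 s, from -80 mV every 15 s.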

[27] = Effect on canine cardiac Purkinje fiber repolarization measured as prolongation of action potential duration at 1 ug/mL; type: functional, Canis lupus familiaris
Summary of the method: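 Canine Purkinje fibers impaled with 3 M KCl microelectrodes. Fibers accepted with resting potential below -80 mV and APD 300-500 ms. Paced at BCL 2 s, then 800 and 400 ms. Two ascending concentrations applied, each after 25 min equilibration. APD90 measured at all three rates.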

T1 sequence (P14416 whole entry): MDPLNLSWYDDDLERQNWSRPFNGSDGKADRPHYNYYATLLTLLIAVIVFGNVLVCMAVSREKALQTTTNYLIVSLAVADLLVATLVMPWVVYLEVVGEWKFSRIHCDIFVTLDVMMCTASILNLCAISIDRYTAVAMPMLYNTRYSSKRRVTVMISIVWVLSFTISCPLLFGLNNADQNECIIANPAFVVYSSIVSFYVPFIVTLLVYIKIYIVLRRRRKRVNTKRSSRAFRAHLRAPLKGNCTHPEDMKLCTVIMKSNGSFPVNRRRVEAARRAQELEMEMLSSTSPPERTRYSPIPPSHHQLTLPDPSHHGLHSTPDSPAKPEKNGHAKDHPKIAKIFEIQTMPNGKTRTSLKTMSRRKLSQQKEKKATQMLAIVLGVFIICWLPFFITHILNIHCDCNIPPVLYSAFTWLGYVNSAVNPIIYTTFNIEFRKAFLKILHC

Ki (D(2) dopamine receptor [1]): > 10000 nM
EC50 (D(4) dopamine receptor [4]): 93 nM
Efficacy [6]: 78%
Activity [7]: inactive
Ki (D(2) dopamine receptor [8]): > 10000 nM
Ki (D(4) dopamine receptor [9]): 1440 nM
Activity [10]: inactive
Activity [11]: inactive
EC50 (D(4) dopamine receptor [12]): 89 nM
Cmax [13]: 465 ng/mL
Cmax [14]: 417 ng/mL
bioavailability [15]: 84%
bioavailability [16]: 85%
bioavailability [17]: 91%
half-life [18]: 1.2 h
half-life [19]: 1.8 h
half-life [20]: 2.1 h
Cmax [21]: 1420 ng/mL
Cmax [22]: 660 ng/mL
AUC [23]: 922 ng·h/mL
AUC [24]: 2280 ng·h/mL
Compound: Cc1cccc(C(=O)NCN2CCC(c3cccc[n+]3[O-])CC2)c1
Activity (Mustela putorius furo [2]): inactive
Activity (Mustela putorius furo [3]): inactive
Efficacy [5]: 76%
Activity (Rattus norvegicus): 75%
inhibition at 3 ug/mL (hERG [25]): 14.5%
inhibition at 1 ug/mL (hERG [26]): 14.4%
Activity [27]: 0.6%
